Measurements: article PMC3411050 (The Journal of Biological Chemistry, 2012)
Like-named read-outs stand apart in the source and are kept apart here. Where no end group is shown, it is not given here.

What was measured:
L. stagnalis AChBP = L. stagnalis AChBP (Lymnaea stagnalis, UniProt P58154); details: read-out: IC50, inhibition of α-bungarotoxin binding
Human α7 nAChR [1] = molecular target: T1, Human α7 nAChR (Homo sapiens, UniProt P36544); details: read-out: IC50, inhibition of α-bungarotoxin binding
A. californica AChBP = molecular target: T2, A. californica AChBP (Aplysia californica, UniProt Q8WSF8); details: read-out: IC50, inhibition of α-bungarotoxin binding
T2 sequence (Q8WSF8 18-236 limits assumed): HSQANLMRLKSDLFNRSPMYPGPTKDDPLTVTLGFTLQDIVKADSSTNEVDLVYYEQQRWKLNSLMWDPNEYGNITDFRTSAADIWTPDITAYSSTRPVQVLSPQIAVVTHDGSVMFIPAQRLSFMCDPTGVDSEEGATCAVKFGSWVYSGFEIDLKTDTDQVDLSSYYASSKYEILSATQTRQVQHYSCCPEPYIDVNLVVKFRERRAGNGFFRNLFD

[2] = molecular target: human muscle-type nAChR, adult form (α1β1ϵδ) (Homo sapiens, UniProt P02708+P11230+Q04844+Q07001); assay type: cell-based; details: human muscle-type nAChR in oocytes; washing for 2 min
How it was run: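 Human α1, β1, δ and ε (adult) or γ (fetal) subunit cDNAs were injected into the oocyte nucleus, and two-electrode voltage clamp was run 2–3 days later. Cells received 5 s pulses of 5 μM ACh every 2 min. After stabilization, the test compound was applied at varied concentrations for at least 1 min, the ACh response was retested, and recovery was followed over several minutes.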

5-HT3AB receptor = molecular target: T3, 5-HT3AB receptor (Homo sapiens, UniProt O95264+P46098); assay: Current recording on 5-HT3 receptors in Xenopus oocytes; assay type: cell-based; details: concentrations up to 10 μM
T3 sequence (P46098 24-478): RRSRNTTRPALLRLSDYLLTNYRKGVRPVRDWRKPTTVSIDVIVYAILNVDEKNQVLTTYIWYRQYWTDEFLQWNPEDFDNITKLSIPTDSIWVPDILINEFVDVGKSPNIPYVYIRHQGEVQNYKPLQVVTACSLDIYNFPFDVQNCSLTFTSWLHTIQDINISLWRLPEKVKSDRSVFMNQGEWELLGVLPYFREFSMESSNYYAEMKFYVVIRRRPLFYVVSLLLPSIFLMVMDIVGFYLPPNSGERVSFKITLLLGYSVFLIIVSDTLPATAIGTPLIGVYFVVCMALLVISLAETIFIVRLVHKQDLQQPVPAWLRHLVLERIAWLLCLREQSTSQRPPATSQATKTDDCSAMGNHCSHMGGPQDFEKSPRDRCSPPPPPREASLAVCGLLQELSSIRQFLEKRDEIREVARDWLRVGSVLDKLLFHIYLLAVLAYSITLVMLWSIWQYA
T3 sequence (O95264 22-441): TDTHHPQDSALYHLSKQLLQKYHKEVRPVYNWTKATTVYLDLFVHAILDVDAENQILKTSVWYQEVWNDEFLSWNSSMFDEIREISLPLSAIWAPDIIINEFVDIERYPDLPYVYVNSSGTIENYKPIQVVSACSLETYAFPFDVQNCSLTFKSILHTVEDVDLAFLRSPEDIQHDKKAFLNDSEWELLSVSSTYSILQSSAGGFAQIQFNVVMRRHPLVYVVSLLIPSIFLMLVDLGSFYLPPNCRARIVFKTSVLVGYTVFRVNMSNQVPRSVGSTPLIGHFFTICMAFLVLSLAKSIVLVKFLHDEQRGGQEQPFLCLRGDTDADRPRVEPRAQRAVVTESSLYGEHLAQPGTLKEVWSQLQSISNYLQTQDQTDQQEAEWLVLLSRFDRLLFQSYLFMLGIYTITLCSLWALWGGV
How it was run: (§1)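 Human 5-HT3A (with 5-HT3B for the heteromer) subunit cRNA was transcribed in vitro from cDNA and injected into Xenopus oocytes. Currents were recorded 1–4 days after injection.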

GABAA receptor α2β3γ2 = GABAA receptor α2β3γ2 (Rattus norvegicus, UniProt P18508+P23576+P63079); assay: Two-electrode voltage clamp on recombinant GABAA receptors in Xenopus oocytes; assay type: cell-based; details: up to 10 μM
[3] = test system: adult male mice of BALB/c line; assay: Lethal effect of azemiopsin on mice; assay type: in vivo, mouse; details: intraperitoneal injection, solution in water, doses 2–10 mg/kg
How it was run: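 Adult male BALB/c mice (18–22 g) were kept on a 12/12-h light/dark cycle with food and water ad libitum. The test compound, dissolved in water, was given intraperitoneally at 2, 2.7, 4, 8 and 10 mg/kg body weight.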

5-HT3A receptor = molecular target: T4, 5-HT3A receptor (Homo sapiens, UniProt P46098); assay: Current recording on 5-HT3 receptors in Xenopus oocytes; assay type: cell-based; details: concentrations up to 10 μM
T4 sequence (P46098 24-478): T3 sequence (P46098 24-478)
How it was run: as §1

GABAA receptor α1β3γ2 = GABAA receptor α1β3γ2 (Rattus norvegicus, UniProt P18508+P62813+P63079); assay: Two-electrode voltage clamp on recombinant GABAA receptors in Xenopus oocytes; assay type: cell-based; details: up to 100 μM
T. californica nAChR [4] = molecular target: T5, T. californica nAChR (Tetronarce californica, UniProt P02710+P02712+P02714+P02718); assay type: binding, Torpedo californica; details: Torpedo nAChR, from two-site IC50 values
Human α7 nAChR [5] = molecular target: T1, Human α7 nAChR; details: read-out: IC50, inhibition of α-bungarotoxin binding; cited from earlier work
T. californica nAChR [6] = molecular target: T5, T. californica nAChR; details: read-out: IC50, inhibition of α-bungarotoxin binding; cited from earlier work

T5 sequence (P02710 25-461): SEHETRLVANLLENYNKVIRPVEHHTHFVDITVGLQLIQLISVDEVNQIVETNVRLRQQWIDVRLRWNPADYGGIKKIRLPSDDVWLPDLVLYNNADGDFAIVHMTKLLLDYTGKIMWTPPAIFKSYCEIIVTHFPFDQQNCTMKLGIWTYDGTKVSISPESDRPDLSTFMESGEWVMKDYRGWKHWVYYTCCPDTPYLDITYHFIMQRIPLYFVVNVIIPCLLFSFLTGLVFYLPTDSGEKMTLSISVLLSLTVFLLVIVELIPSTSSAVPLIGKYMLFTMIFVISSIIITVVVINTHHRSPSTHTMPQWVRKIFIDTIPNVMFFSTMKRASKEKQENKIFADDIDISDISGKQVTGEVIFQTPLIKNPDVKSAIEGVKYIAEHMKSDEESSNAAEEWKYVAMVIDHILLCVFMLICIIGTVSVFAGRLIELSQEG
T5 sequence (P02712 25-493 partner): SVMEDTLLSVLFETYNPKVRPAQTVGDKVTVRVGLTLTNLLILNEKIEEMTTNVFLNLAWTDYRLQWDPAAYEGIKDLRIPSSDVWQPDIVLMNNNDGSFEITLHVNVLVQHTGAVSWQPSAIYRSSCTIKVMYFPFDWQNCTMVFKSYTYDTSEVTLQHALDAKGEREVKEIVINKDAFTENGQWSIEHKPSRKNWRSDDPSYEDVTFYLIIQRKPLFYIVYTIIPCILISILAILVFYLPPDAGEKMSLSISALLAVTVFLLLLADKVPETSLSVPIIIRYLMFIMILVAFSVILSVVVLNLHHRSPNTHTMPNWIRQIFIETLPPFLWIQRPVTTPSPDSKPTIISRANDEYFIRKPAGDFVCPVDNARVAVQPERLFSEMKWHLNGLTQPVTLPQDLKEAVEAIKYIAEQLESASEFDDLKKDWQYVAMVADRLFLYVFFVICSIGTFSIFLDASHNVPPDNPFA
T5 sequence (P02714 18-506): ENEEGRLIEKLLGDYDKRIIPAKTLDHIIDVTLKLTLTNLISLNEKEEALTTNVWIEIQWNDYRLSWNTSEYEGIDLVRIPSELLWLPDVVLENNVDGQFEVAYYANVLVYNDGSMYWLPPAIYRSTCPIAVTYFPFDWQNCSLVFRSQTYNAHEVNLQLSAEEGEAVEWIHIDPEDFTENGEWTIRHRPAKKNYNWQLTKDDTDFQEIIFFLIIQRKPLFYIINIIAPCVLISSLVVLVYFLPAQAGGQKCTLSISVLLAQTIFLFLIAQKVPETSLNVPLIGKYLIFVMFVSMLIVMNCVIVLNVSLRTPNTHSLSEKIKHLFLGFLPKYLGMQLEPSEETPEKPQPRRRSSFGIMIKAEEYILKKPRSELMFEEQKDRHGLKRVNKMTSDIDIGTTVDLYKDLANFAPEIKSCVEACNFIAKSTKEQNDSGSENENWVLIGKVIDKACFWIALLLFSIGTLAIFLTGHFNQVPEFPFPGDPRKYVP
T5 sequence (P02718 22-522): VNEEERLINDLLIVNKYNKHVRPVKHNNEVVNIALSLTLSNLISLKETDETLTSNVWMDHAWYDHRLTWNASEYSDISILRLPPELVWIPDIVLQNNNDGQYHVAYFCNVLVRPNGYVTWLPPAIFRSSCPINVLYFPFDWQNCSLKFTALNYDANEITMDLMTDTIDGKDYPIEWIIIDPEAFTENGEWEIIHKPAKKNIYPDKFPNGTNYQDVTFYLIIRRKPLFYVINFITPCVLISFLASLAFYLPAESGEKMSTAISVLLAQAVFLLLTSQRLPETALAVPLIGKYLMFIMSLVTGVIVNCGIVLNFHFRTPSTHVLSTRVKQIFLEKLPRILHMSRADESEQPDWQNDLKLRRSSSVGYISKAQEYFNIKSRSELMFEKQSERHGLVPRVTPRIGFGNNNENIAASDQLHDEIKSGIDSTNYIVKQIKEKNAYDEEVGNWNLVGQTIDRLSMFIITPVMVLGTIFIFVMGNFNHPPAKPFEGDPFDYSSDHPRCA
T1 sequence (P36544 23-502): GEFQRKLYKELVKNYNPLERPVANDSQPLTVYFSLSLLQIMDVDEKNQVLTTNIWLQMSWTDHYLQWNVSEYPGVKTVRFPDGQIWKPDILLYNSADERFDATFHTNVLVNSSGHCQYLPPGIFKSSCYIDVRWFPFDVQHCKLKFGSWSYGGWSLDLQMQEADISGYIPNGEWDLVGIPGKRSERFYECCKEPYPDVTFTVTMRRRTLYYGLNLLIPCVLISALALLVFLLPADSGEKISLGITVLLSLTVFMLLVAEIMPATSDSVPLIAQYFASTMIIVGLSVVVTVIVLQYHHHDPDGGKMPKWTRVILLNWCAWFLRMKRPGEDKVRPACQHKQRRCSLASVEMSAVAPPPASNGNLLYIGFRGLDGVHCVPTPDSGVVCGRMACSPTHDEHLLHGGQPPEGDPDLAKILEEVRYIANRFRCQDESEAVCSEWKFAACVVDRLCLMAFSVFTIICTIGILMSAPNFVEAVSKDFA
Chain of human muscle-type nAChR, adult form (α1β1ϵδ) (P02708 21-457): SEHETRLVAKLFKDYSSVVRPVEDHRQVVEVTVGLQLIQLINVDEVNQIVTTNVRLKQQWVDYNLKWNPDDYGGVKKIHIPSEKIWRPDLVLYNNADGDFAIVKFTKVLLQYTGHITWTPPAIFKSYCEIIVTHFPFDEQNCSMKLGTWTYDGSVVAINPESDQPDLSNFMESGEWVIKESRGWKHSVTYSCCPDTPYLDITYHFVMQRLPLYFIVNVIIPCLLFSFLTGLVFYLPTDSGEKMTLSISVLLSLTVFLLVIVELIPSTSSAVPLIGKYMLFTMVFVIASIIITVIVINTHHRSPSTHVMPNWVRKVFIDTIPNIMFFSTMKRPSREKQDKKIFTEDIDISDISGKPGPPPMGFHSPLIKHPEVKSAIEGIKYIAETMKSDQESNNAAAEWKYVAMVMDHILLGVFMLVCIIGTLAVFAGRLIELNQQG
Chain of human muscle-type nAChR, adult form (α1β1ϵδ) (P11230 24-501 partner): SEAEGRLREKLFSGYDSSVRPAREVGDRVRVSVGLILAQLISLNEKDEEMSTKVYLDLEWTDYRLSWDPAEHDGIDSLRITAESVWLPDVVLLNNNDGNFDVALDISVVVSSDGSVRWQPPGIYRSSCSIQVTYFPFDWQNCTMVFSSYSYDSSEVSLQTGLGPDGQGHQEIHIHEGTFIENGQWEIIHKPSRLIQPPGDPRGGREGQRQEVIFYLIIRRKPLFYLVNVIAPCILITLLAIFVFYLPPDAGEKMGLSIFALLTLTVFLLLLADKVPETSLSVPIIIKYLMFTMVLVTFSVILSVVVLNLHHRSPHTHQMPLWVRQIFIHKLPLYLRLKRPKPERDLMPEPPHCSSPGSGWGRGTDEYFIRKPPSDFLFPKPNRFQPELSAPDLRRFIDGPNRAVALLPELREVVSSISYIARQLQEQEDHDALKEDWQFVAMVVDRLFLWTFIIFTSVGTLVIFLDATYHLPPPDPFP
Chain of human muscle-type nAChR, adult form (α1β1ϵδ) (Q04844 21-493): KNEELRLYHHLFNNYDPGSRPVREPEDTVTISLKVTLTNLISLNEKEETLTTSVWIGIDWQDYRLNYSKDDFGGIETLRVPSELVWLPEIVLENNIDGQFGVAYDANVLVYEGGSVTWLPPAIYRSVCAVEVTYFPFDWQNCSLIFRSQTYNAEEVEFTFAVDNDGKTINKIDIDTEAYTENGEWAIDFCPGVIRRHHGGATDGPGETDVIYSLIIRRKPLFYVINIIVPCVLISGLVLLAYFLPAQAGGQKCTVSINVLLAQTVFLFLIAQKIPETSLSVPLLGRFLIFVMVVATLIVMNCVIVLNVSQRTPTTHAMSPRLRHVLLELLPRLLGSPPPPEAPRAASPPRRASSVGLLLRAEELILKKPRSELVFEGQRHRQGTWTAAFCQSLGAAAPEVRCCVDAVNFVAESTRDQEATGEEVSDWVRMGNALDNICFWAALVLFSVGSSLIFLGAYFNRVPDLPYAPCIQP
Chain of human muscle-type nAChR, adult form (α1β1ϵδ) (Q07001 22-517): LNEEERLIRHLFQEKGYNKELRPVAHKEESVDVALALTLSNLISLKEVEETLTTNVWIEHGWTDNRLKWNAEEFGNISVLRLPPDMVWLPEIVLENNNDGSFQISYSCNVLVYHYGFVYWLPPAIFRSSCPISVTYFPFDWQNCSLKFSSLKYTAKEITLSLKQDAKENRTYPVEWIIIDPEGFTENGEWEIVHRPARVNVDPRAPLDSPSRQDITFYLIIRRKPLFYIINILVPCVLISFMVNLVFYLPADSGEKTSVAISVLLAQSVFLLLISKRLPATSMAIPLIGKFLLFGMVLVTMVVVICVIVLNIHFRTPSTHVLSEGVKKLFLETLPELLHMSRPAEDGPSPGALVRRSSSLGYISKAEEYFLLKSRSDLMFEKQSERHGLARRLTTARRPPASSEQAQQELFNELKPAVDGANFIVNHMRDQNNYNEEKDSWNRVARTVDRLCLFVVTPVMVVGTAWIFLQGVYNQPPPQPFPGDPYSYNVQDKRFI
Chain of L. stagnalis AChBP (P58154 20-229): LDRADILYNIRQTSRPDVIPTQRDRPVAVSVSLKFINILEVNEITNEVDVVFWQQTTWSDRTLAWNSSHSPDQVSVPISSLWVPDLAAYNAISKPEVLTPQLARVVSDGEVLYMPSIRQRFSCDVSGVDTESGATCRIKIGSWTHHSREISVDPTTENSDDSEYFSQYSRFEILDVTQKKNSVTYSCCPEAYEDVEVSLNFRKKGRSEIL

α-Cobratoxin
IC50 (L. stagnalis AChBP): 2 ± 0.2 nM
IC50 (Human α7 nAChR [1]): 105 ± 10 nM
IC50 (A. californica AChBP): 58 ± 2 nM

DNWWPKPPHQGPRPPRPRPKP [Azemiopsin]
recovery of the ACh response after washing out the toxin [2]: complete recovery
effect at 5-HT3AB receptors (5-HT3AB receptor): no effects
effect on GABAA receptor currents (GABAA receptor α2β3γ2): no significant effects
LD50 [3]: 2.6 ± 0.3 mg/kg
effect at 5-HT3A receptors (5-HT3A receptor): no effects
effect on GABAA receptor currents (GABAA receptor α1β3γ2): no significant effects
difference in the affinity between the two binding sites (α1/γ and α1/δ) (T. californica nAChR [4]): 27 fold

Neurotoxin II Naja oxiana
IC50 (Human α7 nAChR [5]): > 4000 nM
IC50 (T. californica nAChR [6]): 3 nM
